Data reported in ChEMBL document CHEMBL4049440, “First Dual Inhibitors of Steroid Sulfatase (STS) and 17β-Hydroxysteroid Dehydrogenase Type 1 (17β-HSD1): Designed Multiple Ligands as Novel Potential Therapeutics for Estrogen-Dependent Diseases” (J Med Chem, 2017).
Activity calls are given as the source filed them. No cut-off for these calls is given here.

How the values were obtained:
[1] = target: T1, 17-beta-hydroxysteroid dehydrogenase type 1 (Homo sapiens, UniProt P14061); assay: Inhibition of human placental cytosolic 17beta-HSD1 using [3H]-E1/E1 substrate and NADH after 10 mins by HPLC based radio-detection method
T1 sequence (P14061 whole entry): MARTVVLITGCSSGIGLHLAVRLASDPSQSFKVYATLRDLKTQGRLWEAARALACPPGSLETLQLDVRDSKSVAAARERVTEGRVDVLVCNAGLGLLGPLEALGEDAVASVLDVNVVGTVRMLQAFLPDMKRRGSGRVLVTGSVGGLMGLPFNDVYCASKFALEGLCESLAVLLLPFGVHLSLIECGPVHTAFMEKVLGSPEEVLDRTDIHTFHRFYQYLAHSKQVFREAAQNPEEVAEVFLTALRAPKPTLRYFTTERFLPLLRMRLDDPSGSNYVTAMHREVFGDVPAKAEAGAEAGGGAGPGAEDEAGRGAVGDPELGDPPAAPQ
How it was run: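 Cell-free assay with the cytosolic fraction of human placenta as the 17β-HSD1 source and radiolabeled E1 as substrate, with test compound present.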

[2] = Selectivity factor, ratio of IC50 for human placental microsomal 17beta-HSD2 cells to IC50 for human placental cytosolic 17beta-HSD1
[3] = target: T2, 17-beta-hydroxysteroid dehydrogenase type 2 (Homo sapiens, UniProt P37059); assay: Inhibition of human placental microsomal 17beta-HSD2 using [3H]-E2/E2 substrate and NAD+ after 20 mins by HPLC based radio-detection method
T2 sequence (P37059 whole entry): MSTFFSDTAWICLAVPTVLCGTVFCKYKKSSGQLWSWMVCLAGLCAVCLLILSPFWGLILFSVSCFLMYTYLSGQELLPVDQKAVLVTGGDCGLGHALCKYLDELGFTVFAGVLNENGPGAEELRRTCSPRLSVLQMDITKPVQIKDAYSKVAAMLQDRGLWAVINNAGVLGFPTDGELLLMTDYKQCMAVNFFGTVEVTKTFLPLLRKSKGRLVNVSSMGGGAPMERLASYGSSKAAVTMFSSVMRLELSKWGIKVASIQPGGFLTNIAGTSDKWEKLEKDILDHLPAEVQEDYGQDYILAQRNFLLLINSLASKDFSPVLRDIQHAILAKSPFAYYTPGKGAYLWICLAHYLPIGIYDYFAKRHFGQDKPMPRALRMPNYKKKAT

Steryl-sulfatase [4] = target: T3, Steryl-sulfatase (Homo sapiens, UniProt P08842); assay: Inhibition of human placental microsomal STS assessed as formation of E1 preincubated for 30 mins followed by addition of E1S as substrate measured after 20 mins by ELISA
T3 sequence (P08842 whole entry): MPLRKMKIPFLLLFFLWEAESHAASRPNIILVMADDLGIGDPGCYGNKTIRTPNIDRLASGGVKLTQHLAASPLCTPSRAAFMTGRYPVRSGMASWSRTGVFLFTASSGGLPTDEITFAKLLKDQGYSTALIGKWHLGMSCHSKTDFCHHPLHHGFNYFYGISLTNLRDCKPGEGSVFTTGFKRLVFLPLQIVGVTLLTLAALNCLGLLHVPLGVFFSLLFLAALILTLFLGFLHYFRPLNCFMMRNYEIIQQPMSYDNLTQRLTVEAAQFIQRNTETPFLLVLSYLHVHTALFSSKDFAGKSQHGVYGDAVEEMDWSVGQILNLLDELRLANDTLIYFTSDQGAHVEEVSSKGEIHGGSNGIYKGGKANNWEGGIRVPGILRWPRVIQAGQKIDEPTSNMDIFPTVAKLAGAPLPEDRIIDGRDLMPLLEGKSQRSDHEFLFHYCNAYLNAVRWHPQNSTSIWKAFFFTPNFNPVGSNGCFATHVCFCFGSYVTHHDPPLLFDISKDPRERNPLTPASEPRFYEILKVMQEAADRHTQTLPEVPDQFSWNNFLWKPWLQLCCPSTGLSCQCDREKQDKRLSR
How it was run: (§1)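 Human placental STS incubated with estrone sulfate (E1S) as substrate in the presence of inhibitor; estrone (E1) formed was quantified by ELISA.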

[5] = Stability of the compound in Tris-HCl buffer at pH 7.2 after 30 mins; assay type: physicochemical; settings: pH 7.2, 0.5 h
How it was run: (§2)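 Compound incubated in 20 mM Tris-HCl buffer, pH 7.2, at 37 °C for 30 min. Remaining parent compound was measured, with sulfamate cleavage to the phenolic OH product monitored.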

[6] = target: T4, 17-beta-hydroxysteroid dehydrogenase type 1 (Homo sapiens) (UniProt P14061); assay: Inhibition of 17beta-HSD1 in human T47D cells assessed as [3H]-E1 level at 200 nM after 48 hrs by HPLC based radio-detection method (reference value: 0.9%); assay type: cell-based; parameters: scale not given: the % may be the effect or the level left
T4 sequence (whole entry): T1 sequence (P14061 whole entry)

[7] = target: T5, 17beta-HSD2 (17-beta-hydroxysteroid dehydrogenase type 2) (Homo sapiens, UniProt P37059); assay: Inhibition of human placental microsomal 17beta-HSD2 at 1 uM using [3H]-E2/E2 substrate and NAD+ after 20 mins by HPLC based radio-detection method; settings: human placental microsomal 17beta-HSD2, probe [3H]-E2/E2
T5 sequence (P37059 whole entry): T2 sequence (P37059 whole entry)

[8] = target: T6, Steryl-sulfatase (Homo sapiens) (UniProt P08842); assay: Inhibition of STS in human T47D cells assessed as [3H]-E1S level at 200 nM after 48 hrs by HPLC based radio-detection method; assay type: cell-based; parameters: scale not given: the % may be the effect or the level left
T6 sequence (whole entry): T3 sequence (P08842 whole entry)

T47D [9] = assay: Antiproliferative activity against E1S/E1-stimulated human T47D cells assessed as cell viability at 50 to 200 nM measured after 7 days after MTT assay relative to control; assay type: functional
[10] = target: T4, 17-beta-hydroxysteroid dehydrogenase type 1 (Homo sapiens); assay: Inhibition of human placental cytosolic 17beta-HSD1 at 1 uM using [3H]-E1/E1 substrate and NADH after 10 mins by HPLC based radio-detection method
How it was run: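 Enzyme from the cytosolic fraction of human placenta, incubated with radiolabelled estrone as substrate. Values are the mean of at least two independent experiments, each run in duplicate, with standard deviation under 15%.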

[11] = target: T4, 17-beta-hydroxysteroid dehydrogenase type 1 (Homo sapiens); assay: Inhibition of 17beta-HSD1 in human T47D cells assessed as [3H]-E2 level at 200 nM after 48 hrs by HPLC based radio-detection method (reference value: 95.2%); assay type: cell-based; parameters: scale not given: the % may be the effect or the level left
[12] = target: T4, 17-beta-hydroxysteroid dehydrogenase type 1 (Homo sapiens); assay: Inhibition of 17beta-HSD1 in human T47D cells at 1 uM preincubated for 1 hr followed by addition of [3H]-E1/E1 as substrate measured after 30 mins by HPLC based radio-detection method; assay type: cell-based
[13] = target: T6, Steryl-sulfatase (Homo sapiens); assay: Inhibition of STS in human T47D cells at 1 uM preincubated for 1 hr followed by addition of [3H]-E1S/E1S as substrate measured after 24 hrs by HPLC based radio-detection method; assay type: cell-based
[14] = target: T6, Steryl-sulfatase (Homo sapiens); assay: Irreversible inhibition of STS in human T47D cells at 1 uM preincubated for 2 hrs followed by compound washout and addition of [3H]-E1S/E1S as substrate measured after 24 hrs by HPLC based radio-detection method; assay type: cell-based
[15] = target: T1, 17-beta-hydroxysteroid dehydrogenase type 1; assay: Inhibition of 17beta-HSD1 in human T47D cells preincubated for 1 hr followed by addition of [3H]-E1/E1 as substrate measured after 30 mins by HPLC based radio-detection method; assay type: cell-based
[16] = target: T6, Steryl-sulfatase (Homo sapiens); assay: Inhibition of human placental microsomal STS assessed as formation of E1 at 1 uM preincubated for 30 mins followed by addition of E1S as substrate measured after 20 mins by ELISA; how it was run: as §1
HEK293 = assay: Cytotoxicity against HEK293 cells assessed as reduction in cell viability at 0.1 to 1 uM after 48 hrs by MTT assay; assay type: cell-based; settings: human, hek293, 48 h
[17] = target: T6, Steryl-sulfatase (Homo sapiens); assay: Inhibition of STS in human T47D cells assessed as [3H]-E1S level at 400 nM after 48 hrs by HPLC based radio-detection method (reference value: 3.9%); assay type: cell-based; parameters: scale not given: the % may be the effect or the level left
[18] = target: T4, 17-beta-hydroxysteroid dehydrogenase type 1 (Homo sapiens); assay: Irreversible inhibition of 17beta-HSD1 in human T47D cells at 50 nM preincubated for 2 hrs followed by compound washout and addition of […] as substrate measured after 24 hrs by HPLC based radio-detection method; assay type: cell-based
[19] = target: T4, 17-beta-hydroxysteroid dehydrogenase type 1 (Homo sapiens); assay: Inhibition of 17beta-HSD1 in human T47D cells assessed as [3H]-E1 level at 400 nM after 48 hrs by HPLC based radio-detection method (reference value: 0.9%); assay type: cell-based; parameters: scale not given: the % may be the effect or the level left
T47D [20] = assay: Antiproliferative activity against E2-stimulated human T47D cells assessed as reduction in cell viability at 400 nM measured after 7 days after MTT assay; assay type: functional, cell-based
Steryl-sulfatase [21] = target: T3, Steryl-sulfatase; assay: Irreversible inhibition of STS in human T47D cells preincubated for 2 hrs followed by compound washout and addition of [3H]-E1S/E1S as substrate measured after 24 hrs by HPLC based radio-detection method; assay type: cell-based
[22] = target: T4, 17-beta-hydroxysteroid dehydrogenase type 1 (Homo sapiens); assay: Inhibition of 17beta-HSD1 in human T47D cells assessed as [3H]-E2 level at 400 nM after 48 hrs by HPLC based radio-detection method (reference value: 95.2%); assay type: cell-based; parameters: scale not given: the % may be the effect or the level left
T47D [23] = assay: Antiproliferative activity against E1S/E1-stimulated human T47D cells assessed as reduction in cell viability measured after 7 days after MTT assay; assay type: functional, cell-based
T47D [24] = assay: Cytotoxicity against human T47D cells assessed as reduction in cell viability at 400 nM after 7 days by MTT assay; assay type: cell-based; settings: 168 h, 0.4 µM
Steryl-sulfatase [25] = target: T3, Steryl-sulfatase; assay: Inhibition of STS in human T47D cells preincubated for 1 hr followed by addition of [3H]-E1S/E1S as substrate measured after 24 hrs by HPLC based radio-detection method; assay type: cell-based
[26] = Drug degradation in Tris-HCl buffer assessed as formation of metabolite containing phenolic OH-group by measuring remaining parent compound levels at pH 7.2 after 30 mins; how it was run: as §2

Cc1cc(-c2ccc(C(=O)c3c(F)ccc(O)c3F)s2)ccc1OS(N)(=O)=O
IC50 [1]: 32.4 nM
Ratio IC50 [2]: 1
IC50 [3]: 31.2 nM
IC50 (Steryl-sulfatase [4]): 221 nM
Stability [5]: Stable

NS(=O)(=O)Oc1ccc2c3c(c(=O)oc2c1)CCCCC3 [IROSUSTAT]
Activity [6]: 0.8%
inhibition at 20 min, 1 µM [7]: < 10%
Activity [8]: 50%
Activity (T47D [9]): 200%
inhibition [10]: < 10%
Activity [11]: 49.2%
inhibition [12]: < 5%

NS(=O)(=O)Oc1cccc(-c2ccc(C(=O)c3c(F)ccc(O)c3F)s2)c1F
IC50 [1]: 7.1 nM
Ratio IC50 [2]: 2.5
IC50 [3]: 17.4 nM
IC50 (Steryl-sulfatase [4]): 123 nM
Stability [5]: Stable

O=C(c1ccc(-c2ccc(O)cc2)s1)c1c(F)ccc(O)c1F
IC50 [1]: 3.1 nM
inhibition [13]: < 5%
inhibition [14]: < 5%
Ratio IC50 [2]: 23.1
IC50 [15]: 7.9 nM
inhibition [16]: < 10%
Activity [6]: 88.4%
Activity [8]: 3.5%
Activity (T47D [9]): 150%
Activity [11]: 7.9%

NS(=O)(=O)Oc1ccc(-c2ccc(C(=O)c3c(F)ccc(O)c3F)s2)cc1Cl
Activity (HEK293): Non-Toxic
IC50 [1]: 1.1 nM
Activity [17]: 50%
inhibition [18]: inactive
Activity [19]: 48.9%
Ratio IC50 [2]: 33
Activity (T47D [20]): inactive
IC50 [15]: 22.2 nM
IC50 (Steryl-sulfatase [21]): 16.4 nM
Activity [22]: 1.1%
Activity (T47D [23]): Dose-dependent effect
Activity (T47D [24]): Non-Toxic
IC50 [3]: 36.1 nM
IC50 (Steryl-sulfatase [4]): 143 nM
Stability [5]: Stable
IC50 (Steryl-sulfatase [25]): 15.6 nM

NS(=O)(=O)Oc1ccc(-c2ccc(C(=O)c3c(F)ccc(O)c3F)s2)c(F)c1F
Stability [26]: 28%
IC50 [1]: 2.7 nM
Ratio IC50 [2]: 8.6
IC50 [3]: 23.2 nM
IC50 (Steryl-sulfatase [4]): 105 nM

Cc1cc(OS(N)(=O)=O)ccc1-c1ccc(C(=O)c2c(F)ccc(O)c2F)s1
IC50 [1]: 43.5 nM
Ratio IC50 [2]: 0.9
IC50 [3]: 40 nM
IC50 (Steryl-sulfatase [4]): 35 nM
Stability [5]: Stable
